High-throughput results (PubChem)
UPR XBP1 act = activators of adaptive XBP1 UPR arm, primary screen, cell-based, CHO-XBP1 luciferase reporter, luminescence, uHTS | IRE1-XBP1 UPR activation; percent of tunicamycin response, DMSO as zero | activation, % at 20 µM | 330,000 compounds, 0.33% hits | AID 463104, 2010;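 active = versus positive control, 20 µM dose yields 30% or more activation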;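 note: 100% = tunicamycin at 10 µg/mL and 0% = DMSO only wells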
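Test system: CHO-XBP1 luciferase reporter cells | Buffer or medium: Serum-containing F12 medium, 10% FBS | Schedule: 6 h compound exposure at 37 °C, 5% CO2 | Detection: Steady-Glo luciferase glow luminescence, 10 min after reagent addition | Read-out basis: Activation, % of tunicamycin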
UPR CHOP act = activators of apoptotic CHOP UPR arm, primary screen, cell-based, CHO-CHOP luciferase reporter, luminescence, uHTS; UPR activation; percent of tunicamycin response over DMSO baseline; 330,000 compounds, 0.34% hits; AID 449763, 2010; activation, % at 10 µM;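 active = at 10 µM dose, activation of 40% or more, normalized to positive control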;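 note: 100% = tunicamycin at 10 µg/mL and 0% = DMSO alone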
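assay system = CHO CHOP reporter cells | amount = 500 CHO-CHOP cells per well | buffer or medium = F12 with 10% FBS | incubation = 16-18 h cell attachment, then 6 h compound exposure, 37 °C | detection = luminescence read with Steady-Glo | read-out = percent activation relative to tunicamycin control | controls = tunicamycin high control, DMSO low control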
TMEM16A inh = TMEM16A chloride channel inhibitors, primary screen, cell-based, HTS | AID 588511, 2011 | HEK293 TMEM16A/YFP iodide influx fluorescence, ionomycin | normalized B-score (activity score, 25-100; higher = stronger inhibition) at 10 µM | 310,000 compounds, 1.2% hits | Anoctamin-1 (Mus musculus), Q8BHY3;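 active = ratio plate-corrected score three or more library SD toward inhibition, starting fluorescence score within five deviations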;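 note: score derived from kinetic fluorescence span divided by baseline fluorescence per well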
Target sequence (Q8BHY3 whole entry, looked up): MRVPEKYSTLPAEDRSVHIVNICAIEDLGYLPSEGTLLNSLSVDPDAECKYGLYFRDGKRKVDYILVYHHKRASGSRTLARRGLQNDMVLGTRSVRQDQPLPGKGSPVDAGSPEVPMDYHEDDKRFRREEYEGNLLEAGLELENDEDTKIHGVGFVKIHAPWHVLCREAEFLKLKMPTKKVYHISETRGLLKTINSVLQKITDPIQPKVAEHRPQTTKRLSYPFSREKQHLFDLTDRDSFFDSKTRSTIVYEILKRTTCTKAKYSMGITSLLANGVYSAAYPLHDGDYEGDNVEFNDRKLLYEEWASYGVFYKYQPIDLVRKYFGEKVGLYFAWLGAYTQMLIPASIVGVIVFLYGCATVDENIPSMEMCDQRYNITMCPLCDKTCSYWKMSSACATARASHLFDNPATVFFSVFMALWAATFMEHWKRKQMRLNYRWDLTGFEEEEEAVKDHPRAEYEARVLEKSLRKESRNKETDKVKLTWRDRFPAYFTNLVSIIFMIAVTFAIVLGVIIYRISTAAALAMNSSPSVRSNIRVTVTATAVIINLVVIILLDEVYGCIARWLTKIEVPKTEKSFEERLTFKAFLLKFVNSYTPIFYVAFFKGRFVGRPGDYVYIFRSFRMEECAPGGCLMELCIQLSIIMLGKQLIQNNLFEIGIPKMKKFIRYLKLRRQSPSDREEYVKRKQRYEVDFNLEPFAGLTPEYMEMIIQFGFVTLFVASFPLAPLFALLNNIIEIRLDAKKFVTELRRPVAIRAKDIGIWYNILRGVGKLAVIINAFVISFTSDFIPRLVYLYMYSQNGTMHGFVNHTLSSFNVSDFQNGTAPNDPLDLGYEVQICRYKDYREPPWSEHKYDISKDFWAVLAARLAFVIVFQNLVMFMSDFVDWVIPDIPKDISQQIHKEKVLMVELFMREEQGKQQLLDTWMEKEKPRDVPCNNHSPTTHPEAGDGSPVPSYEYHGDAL
ANO1 activ = TMEM16A chloride channel activators or potentiators, primary screen, cell-based, HTS. Anoctamin-1 (Mus musculus), Q8BHY3. HEK293 TMEM16A/YFP-H148Q/I152L, iodide quench fluorescence; active compounds read low. B-score at 10 µM. 340,000 compounds, 0.3% hits. AID 623877, 2012;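 active = fluorescence-ratio B-score plate-corrected deviation score at least 3 library SD below zero, with starting fluorescence score within 5 deviations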;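 note: channel opened by trigger with iodide after compound preincubation; score built on the fluorescence ratio of max minus min over baseline; more negative score means more quench and so TMEM16A activation or potentiation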
Hep lipid drop = inhibitors of hepatocyte lipid droplet formation, primary screen, imaging, high-throughput imaging, BODIPY stain; AML12 mouse hepatocytes, oleate lipid droplets; inhibition, % at 6.5 µM; 240,000 compounds, 0.4% hits;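 active = lipid droplet intensity inhibited by at least 50%, with more than 500 cells counted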
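Test system: AML12 mouse liver cells; schedule: overnight exposure; technique: high-content imaging of BODIPY-stained droplets and DAPI nuclei; read-out: % inhibition of corrected integrated BODIPY droplet signal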
CHOP inh = inhibitors of CHOP promoter induction, primary screen, cell-based, unfolded protein response, luciferase reporter. CHO-K1 CHOP-promoter luciferase, tunicamycin-induced, 15-18 h. inhibition, % at 10 µM. 220,000 compounds, 3.8% hits;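 active = compounds that reduced the stress-induced luciferase reporter signal by more than about 70% of percent inhibition, limit read from the data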;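 note: 0% = tunicamycin plus vehicle and 100% = wells without tunicamycin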
UPR XBP1 confirm = IRE1-XBP1 UPR arm activators, confirmation, cell-based, CHO-XBP1 luciferase reporter, luminescence, single concentration; shares compounds with UPR XBP1 act; activation, % at 20 µM; 1,000 compounds, 63% hits; AID 485299, 2010;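 active = reporter signal at least 30% of the positive control's activation in two or more of four replicate wells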;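 note: plate controls were DMSO negative control for no effect and tunicamycin 10 µg/mL positive control for full effect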
An asterisk follows results filed as active; i = inactive; . = no result given. The list is not random: actives were taken first. Their share in the collection is about 4.2%.

SMILES	UPR XBP1 act	UPR CHOP act	TMEM16A inh	ANO1 activ	Hep lipid drop	CHOP inh	UPR XBP1 confirm
CCOC(=O)c1nnc(-c2ccccc2)nc1Sc1c(Cl)cccc1Cl	47.3*	26.0	i	i	.	13.6	96.7*
CCc1ccccc1NC(=O)CNC(=O)CCc1nc2sc3c(c2c(=O)[nH]1)CCCC3	-1.0	-0.4	i	i	.	.	.
CC(=O)Nc1ccc(-c2cc(-c3ccc(NC(C)=O)cc3)nc(-c3ccccc3)n2)cc1	45.8*	2.7	i	i	.	21.6	3.0
CCOC(=O)c1[nH]c(C)c(C(=O)OCC(=O)Nc2sc3c(c2C#N)CCCCC3)c1C	62.6*	6.2	i	i	11.8	84.1*	22.1
Cc1ccc(-n2nc3c(=O)n(CC(=O)NCCc4ccccc4C)nc(C)c3c2C)cc1	-1.2	-0.5	i	i	5.3	.	.
COCc1cc(CNC(=O)C2CCC(=O)N(Cc3cccc(OC)c3)C2)[nH]n1 (stereo not given)	-4.7	-0.4	.	i	0.1	.	.
CC(C)C(c1nnnn1C1CCCC1)N(C)C1CCCCC1 (stereo not given)	-0.3	-0.9	i	i	-12.6	43.6	.
NC1=NC[C@H](Cc2ccc(O)cc2)N1CCc1cc(C(F)(F)F)cc(C(F)(F)F)c1	-3.9	0.5	i	i	22.5	38.2	.
O=C(CSc1nnc(SCc2ccccc2)s1)N/N=C/C=C\c1ccco1	0.6	1.4	i	i	12.4	-2.7	.
Fc1ccccc1-c1nnc2ccc3ccccc3n12	-0.5	3.0	i	i	1.0	.	.
CN1C(=O)/C(=N\OC(=O)c2cccc3ccccc23)c2ccccc21	42.5*	6.2	i	i	.	95.1*	5.3
CCc1ccc(OCCNc2cc(N3CCNC(C)C3)ccc2[N+](=O)[O-])cc1 (stereo not given)	56.3*	5.4	.	i	.	.	68.3*
COc1ccc(OC)c(-c2nnc3n2N=C(c2ccc(OC)c(OC)c2)CS3)c1	37.2*	-0.3	.	i	.	.	42.1*
Cc1c(CCOC(=O)C23CC4(C)CC(C)(CC(C)(C4)C2)C3)sc[n+]1CC(=O)c1ccccc1	39.5*	-1.2	i	i	-11.4	3.5	64.8*
CSC1=NC(C)(C)C=C(/C=C/c2ccc(Cl)cc2)N1	34.6*	7.7	i	i	6.6	-21.7	45.4*
O=S(=O)(Nc1ccncc1)c1ccc(Cl)cc1	0.8	-1.8	i	i	-13.0	4.7	.
N#Cc1ccc(-c2ccc(Cl)cc2)nc1SCC(=O)c1cccc(Cl)c1	122.1*	27.1	i	i	-1.1	-1.4	369.1*
Fc1ccc(NC(=S)N2CCCN(c3ccc(C(F)(F)F)cn3)CC2)c(F)c1	-4.6	7.3	i	i	-52.8	53.1	.
CCC/C(=N/Nc1ccc(Cl)cc1)c1cnnc(-c2ccccc2)n1	66.3*	19.3	i	.	.	.	27.9*
c1cc2c3c(cccc3c1)C(N1CCOCC1)=N2	0.0	0.8	i	i	23.3	15.8	.
COc1ccc(-n2cnc3c(N)nc(N)nc32)cc1	.	.	.	i	.	.	.
CCC(C)NS(=O)(=O)c1ccc(NC(=O)c2cccs2)cc1 (stereo not given)	0.9	-0.5	i	i	2.5	12.1	.
CCCN(C(=O)c1cc(S(=O)(=O)N(C)c2ccc(OCC)cc2)ccc1C)C1CCS(=O)(=O)C1 (stereo not given)	-0.8	0.0	.	i	.	.	.
COc1cc2ccccc2cc1C(=O)Nc1ccccc1N1CCCC1	-3.0	1.8	i	i	.	.	.
O=C(c1ccccc1)c1c[nH]c2ccccc12	.	.	i	i	-22.8	.	.
SMILES	UPR XBP1 act	UPR CHOP act	TMEM16A inh	ANO1 activ	Hep lipid drop	CHOP inh	UPR XBP1 confirm
Cc1[nH]c2ccc(-c3nnc(SCC(=O)c4ccc(F)cc4)o3)cc2c1C	14.0	1.6	i	i	.	26.0	.
CC(CC(=O)N(CCC1=CCCCC1)c1c(N)n(Cc2ccccc2)c(=O)[nH]c1=O)c1ccccc1 (stereo not given)	39.7*	5.9	i	i	.	.	15.9
CCOC(=O)c1nnc(-c2ccc(C)cc2)nc1Sc1ccccc1Cl	33.0*	24.9	i	i	8.1	53.7	47.9*
Cc1nn(C(=O)CCC(=O)NCCc2ccccc2)c2ccccc12	-1.6	0.7	i	i	-2.7	.	.
COc1ccc(CCNC(=O)/C(C#N)=C2\N=C(NC(=O)c3ccco3)c3ccccc32)cc1	33.0*	10.7	i	i	.	-21.5	24.1
Cc1ccc(SCCN2CCN(C)CC2)cc1	-3.2	3.4	i	i	9.5	.	.
COc1ccc(CNc2nc(-c3ccccc3)nn2C(=O)c2ccc([N+](=O)[O-])cc2)cc1	32.8*	5.9	i	i	8.6	5.0	0.6
Cc1ccnc(N/C=C(\C#N)c2nc(-c3cccc(Br)c3)cs2)c1	91.0*	2.5	i	i	0.9	44.2	94.3*
CCNc1nc(NCC)n2c(SC(C(=O)Nc3cc(Cl)cc(Cl)c3)c3ccccc3)nnc2n1 (stereo not given)	89.6*	14.9	i	i	-26.3	89.8*	24.7
COc1ccc(C2CC(=O)Oc3cc(OC)ccc32)cc1 (stereo not given)	-0.8	0.4	.	i	.	.	.
O=C(NCC1CC1)c1cccc2c1C(=O)c1ccc(-c3ccc(OC(F)(F)F)cc3)cc1S2(=O)=O	40.6*	20.5	.	i	.	.	41.8*
Cc1ccc(Nc2nc(N)nc(CN3CCN(Cc4ccc5c(c4)OCO5)CC3)n2)cc1Cl	1.5	0.3	i	i	.	50.9	.
CCOC(=O)c1c(NC(=O)c2cc3n(n2)C(C(F)(F)F)CC(c2cccs2)N3)sc(C)c1C (stereo not given)	33.3*	32.9	i	i	21.5	59.5	205.8*
COC(C(=O)N1CCC(CCC(=O)Nc2ccccc2)CC1)c1ccccc1 (stereo not given)	-0.4	4.2	i	i	-85.3	.	.
O=C(CSc1nc2ccccc2c(=O)n1-c1ccccc1)N1CCc2ccccc21	35.9*	2.2	i	i	-9.7	-24.8	42.0*
